Measured values: ChEMBL document CHEMBL3600302, “A Ligand-Based Drug Design. Discovery of 4-Trifluoromethyl-7,8-pyranocoumarin as a Selective Inhibitor of Human Cytochrome P450 1A2” (J Med Chem, 2015)

Columns and labels:
[1] = biological target: T1, Aryl hydrocarbon receptor (Homo sapiens, UniProt P35869); assay: Activation of human AhR expressed in Saccharomyces cerevisiae MYA-3637 assessed as upregulation of cytochrome P450 expression at <10^-6 M by LacZ reporter assay; format: ADME
T1 sequence (P35869 whole entry): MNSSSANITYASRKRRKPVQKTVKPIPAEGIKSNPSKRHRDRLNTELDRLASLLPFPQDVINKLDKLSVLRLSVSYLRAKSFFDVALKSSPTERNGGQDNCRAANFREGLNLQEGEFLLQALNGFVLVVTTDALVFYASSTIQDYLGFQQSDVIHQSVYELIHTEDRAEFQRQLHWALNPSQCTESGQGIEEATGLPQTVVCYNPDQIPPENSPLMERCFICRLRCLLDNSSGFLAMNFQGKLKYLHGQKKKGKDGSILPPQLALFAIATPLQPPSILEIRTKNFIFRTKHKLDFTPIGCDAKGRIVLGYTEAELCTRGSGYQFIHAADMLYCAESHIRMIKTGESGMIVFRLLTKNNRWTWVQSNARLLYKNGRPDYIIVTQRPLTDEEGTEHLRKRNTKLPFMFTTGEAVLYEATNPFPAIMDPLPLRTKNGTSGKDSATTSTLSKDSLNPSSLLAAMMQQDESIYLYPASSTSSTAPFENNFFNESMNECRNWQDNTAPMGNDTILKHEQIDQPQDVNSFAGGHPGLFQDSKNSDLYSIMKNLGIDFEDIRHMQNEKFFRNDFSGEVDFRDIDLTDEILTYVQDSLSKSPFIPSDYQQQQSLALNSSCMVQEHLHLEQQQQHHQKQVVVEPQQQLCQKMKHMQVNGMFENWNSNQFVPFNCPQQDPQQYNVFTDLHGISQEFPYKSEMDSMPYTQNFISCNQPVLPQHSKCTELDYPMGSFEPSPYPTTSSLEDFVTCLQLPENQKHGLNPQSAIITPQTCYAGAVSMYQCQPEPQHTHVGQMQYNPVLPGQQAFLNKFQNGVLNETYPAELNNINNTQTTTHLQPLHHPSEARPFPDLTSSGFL
How it was run: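 Yeast with integrated human AhR (GAL promoter) and lacZ reporter plasmid, grown on tryptophan-free synthetic minimal medium with galactose instead of glucose. Compounds in DMSO (1% v/v final) added to overnight culture in quadruplicate and left until next day. Abs600 read, then lysis buffer with sarcosyl, DTT and ONPG added. Abs405/Abs600 taken as activation. 10^-8 M βNF positive control. At least three repeats.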

[2] = tested on: HepG2; assay: Cytotoxicity against human HepG2 cells assessed as cell viability up to 10^-5 M after 72 hrs by MTT assay; format: cell-based; settings: hepg2, 72 h
[3] = biological target: T2, Cytochrome P450 1A2 (Homo sapiens, UniProt P05177); assay: Inhibition of CYP1A2-dependent methoxyresorufin-O-demethylase activity in human HepG2 cells at > 10^-6 M preincubated for 24 hrs followed by substrate addition measured at 10, 30, 60 mins by fluorescence assay; format: cell-based; settings: hepg2, 1 h
T2 sequence (P05177 whole entry): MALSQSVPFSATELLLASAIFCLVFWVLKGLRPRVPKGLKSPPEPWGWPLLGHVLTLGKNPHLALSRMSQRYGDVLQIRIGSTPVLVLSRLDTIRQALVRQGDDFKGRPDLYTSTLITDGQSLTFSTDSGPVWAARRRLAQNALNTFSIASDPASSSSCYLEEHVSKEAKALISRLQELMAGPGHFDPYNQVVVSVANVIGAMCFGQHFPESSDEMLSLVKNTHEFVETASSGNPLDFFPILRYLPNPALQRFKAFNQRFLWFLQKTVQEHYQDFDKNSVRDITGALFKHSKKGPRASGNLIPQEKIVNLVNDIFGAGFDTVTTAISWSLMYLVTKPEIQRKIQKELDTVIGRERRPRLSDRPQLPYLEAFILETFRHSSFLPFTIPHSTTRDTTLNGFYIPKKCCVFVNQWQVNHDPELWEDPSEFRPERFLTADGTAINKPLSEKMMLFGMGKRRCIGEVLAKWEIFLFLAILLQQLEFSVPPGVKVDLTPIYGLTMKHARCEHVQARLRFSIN
How it was run: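 HepG2 cells (DMEM, 10% FBS, 37 °C, 5% CO2), 2 × 10^5 per well, plated overnight. Exposed 24 h to compound at final 10^-4 to 10^-7 M in DMSO. 10^-5 M βNF positive control, DMSO blank. Then washed with PBS and given medium with 5 × 10^-6 M methoxyresorufin. Resorufin fluorescence (ex 535/em 585 nm) read at 10, 30, 60 min. Triplicate, three independent experiments, unpaired t test.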

[4] = biological target: T3, Cytochrome P450 1A1 (Homo sapiens, UniProt P04798); assay: Inhibition of human microsomal CYP1A1-dependent ethoxyresorufin-O-deethylase activity by spectrofluorimetric analysis in presence of NADPH regenerating solution
T3 sequence (P04798 whole entry): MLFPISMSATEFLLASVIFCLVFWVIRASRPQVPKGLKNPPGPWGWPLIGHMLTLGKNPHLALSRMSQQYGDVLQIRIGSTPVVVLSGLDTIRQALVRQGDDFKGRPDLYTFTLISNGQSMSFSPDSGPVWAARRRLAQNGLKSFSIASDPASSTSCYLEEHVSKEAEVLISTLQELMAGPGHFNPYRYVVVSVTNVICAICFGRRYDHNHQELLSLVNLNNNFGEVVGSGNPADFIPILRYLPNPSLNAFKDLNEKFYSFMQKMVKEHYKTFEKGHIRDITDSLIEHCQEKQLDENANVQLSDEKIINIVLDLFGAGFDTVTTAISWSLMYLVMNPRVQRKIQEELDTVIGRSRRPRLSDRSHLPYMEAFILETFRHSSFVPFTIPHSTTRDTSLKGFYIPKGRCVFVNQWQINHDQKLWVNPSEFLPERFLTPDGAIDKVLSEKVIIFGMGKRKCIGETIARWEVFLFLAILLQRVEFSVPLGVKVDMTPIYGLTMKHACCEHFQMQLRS
How it was run: (§1)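 Microsomal P450 (final 5 nM) in 0.1 M potassium phosphate pH 7.6 with MgCl2 at 37 °C. Substrate final 5 µM: ethoxyresorufin for 1A1/1B1, methoxyresorufin for 1A2. […] Ki was taken as the x-intercept of Dixon plots (1/v0 vs [I]). Mean ± SD of three independent experiments. Selectivity ratios are ratios of these Ki.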

[5] = biological target: T2, Cytochrome P450 1A2; assay: Time-dependent inhibition of human microsomal CYP1A2-dependent methoxyresorufin-O-demethylase activity by spectrofluorimetric analysis in presence of NADPH regenerating solution
How it was run: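 1A2 MROD run with NADPH at 0.0125, 0.025, 0.05 and 0.1 µM inhibitor, product monitored continuously over 6 min. Activity at different times came from first derivatives of product curves, expressed as % of control remaining. KI and limiting kinact were derived from the resulting linear plot.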

[6] = species: Homo sapiens; assay: Selectivity ratio of Ki for human microsomal CYP1A1 to Ki for human microsomal CYP1A2; how it was run: as §1
[7] = biological target: T4, Cytochrome P450 1B1 (Homo sapiens, UniProt Q16678); assay: Inhibition of human microsomal CYP1B1-dependent ethoxyresorufin-O-deethylase activity by spectrofluorimetric analysis in presence of NADPH regenerating solution
T4 sequence (Q16678 whole entry): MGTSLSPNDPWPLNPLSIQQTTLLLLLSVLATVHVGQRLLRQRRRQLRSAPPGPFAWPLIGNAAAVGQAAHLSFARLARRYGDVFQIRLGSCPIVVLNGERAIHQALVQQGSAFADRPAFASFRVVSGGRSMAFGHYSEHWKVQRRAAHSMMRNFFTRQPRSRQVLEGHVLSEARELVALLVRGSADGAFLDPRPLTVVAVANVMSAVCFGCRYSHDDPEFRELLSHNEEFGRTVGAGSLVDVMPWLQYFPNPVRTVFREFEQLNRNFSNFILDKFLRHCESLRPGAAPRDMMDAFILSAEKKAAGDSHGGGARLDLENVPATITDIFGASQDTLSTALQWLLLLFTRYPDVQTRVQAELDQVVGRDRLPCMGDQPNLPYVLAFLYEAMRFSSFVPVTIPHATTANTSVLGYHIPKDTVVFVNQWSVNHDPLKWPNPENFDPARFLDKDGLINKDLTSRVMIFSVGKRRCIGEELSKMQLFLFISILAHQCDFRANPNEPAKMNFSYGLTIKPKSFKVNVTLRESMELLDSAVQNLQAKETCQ
How it was run: (§2)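 Microsomal P450 (final 5 nM) in 0.1 M potassium phosphate pH 7.6 with MgCl2 at 37 °C. Substrate final 5 µM: ethoxyresorufin for 1A1/1B1, methoxyresorufin for 1A2. Ki was taken as the x-intercept of Dixon plots (1/v0 vs [I]). Mean ± SD of three independent experiments. Selectivity ratios are ratios of these Ki.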

[8] = biological target: T2, Cytochrome P450 1A2; assay: Inhibition of human microsomal CYP1A2-dependent methoxyresorufin-O-demethylase activity by spectrofluorimetric analysis in presence of NADPH regenerating solution; how it was run: as §2
[9] = species: Homo sapiens; assay: Selectivity ratio of Ki for human microsomal CYP1B1 to Ki for human microsomal CYP1A2; how it was run: as §1

## O=c1cc(C(F)(F)F)c2ccc3c(c2o1)C=CCO3
[1]
  Activity: Not Active
[2]
  Activity: Non-toxic
[3]
  inhibition (INH): Active
[4]
  Ki: 60.6 µM
[5]
  TDI: Not Active
[6]
  Ratio Ki: 155
[7]
  Ki: 20.4 µM
[8]
  Ki: 0.39 µM
[9]
  Ratio Ki: 52
